From PubChem
KCNK9 inh – KCNK9 potassium channel inhibitors, primary screen, HEK293 cells, thallium flux; Potassium channel subfamily K member 9 (Homo sapiens), Q9NPC2; FluxOR thallium flux fluorescence; stronger effect = lower value; B-score at 10 µM; hit rate 1.2% among 310,000; AID 488922, 2010;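 active means ratio B-score over 3 SD below the library mean, with starting fluorescence within 5 SD of its mean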;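 further: negative B-score means less thallium flux so channel inhibition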
KCNK3 inh – human KCNK3 channel inhibitors, primary screen, CHO cells, FluxOR thallium flux, B-score; FluxOR fluorescence; stronger effect = lower value; hit rate 0.84% among 340,000; Potassium channel subfamily K member 3 (Homo sapiens), O14649; B-score at 10 µM; AID 602410, 2012;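 active means B-score under library mean minus 4 SD, starting fluorescence ratio at most library mean plus 5 SD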;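 further: more negative B-score means stronger inhibition of thallium flux through KCNK3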
hERG protect – hERG rescue from dofetilide block, primary screen, cell-based, CHO-hERG, FluxOR thallium flux, dofetilide IC70; Voltage-gated inwardly rectifying potassium channel KCNH2 (Homo sapiens), Q12809; activation (rescue from dofetilide block), less the hit threshold, % at 10 µM; dofetilide IC70 present; AID 1511, 2009; hit rate 0.51% among 310,000;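 active means activation above the mean of controls blocked by dofetilide plus 5 SD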;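 further: thallium influx through hERG after potassium depolarization seen as dye fluorescence rise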
KCNQ1 block – inhibitors of human KCNQ1 channel, primary screen, cell-based, thallium flux, high-throughput; CHO-K1 KCNQ1, FluxOR thallium flux fluorescence; stronger effect = higher value; B-score at 10 µM; hit rate 1.3% among 310,000;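 active means compounds whose thallium flux B-score, printed positive for inhibition, exceeds three library SD while starting fluorescence stays within three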;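 further: channel opened by potassium depolarization with thallium stimulus after 20 min compound exposure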
KCNQ1 act – potentiators or activators of KCNQ1 channel, primary screen, cell-based, thallium flux, high-throughput; CHO-K1 KCNQ1, thallium flux FluxOR fluorescence; stronger effect = higher value; AID 2648, 2010; B-score at 10 µM; hit rate 0.35% among 310,000;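 active means fluorescence ratio B-score, a plate-corrected score, at least three library SD, with initial intensity B-score within 5 SD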
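Assay system: CHO-K1 cells stably expressing KCNQ1; Medium: assay buffer with matched DMSO; Also added: K+/Tl+ depolarizing stimulus; Dosing: single dose; Timing: dye 90 min, compound 20 min, room temperature; Measured by: kinetic FluxOR thallium fluorescence, 10-s 1-Hz baseline, 110-s post-stimulus read; Read-out: peak-minus-minimum fluorescence over initial fluorescence, negative-control normalized, B-scored.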
Kir21 inh – inhibitors of mouse Kir2.1 inward-rectifier potassium channel; Inward rectifier potassium channel 2 (Mus musculus), P35561; HEK293-Kir2.1, FluxOR thallium flux fluorescence; stronger effect = lower value; B-score at 10 µM; hit rate 0.85% among 310,000; AID 1672, 2009;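 active means fluorescence ratio B-score at or below minus 3 SD of library scores, with starting-brightness B-score within 2 SD, cut at about -4.2 in these data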;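 further: channel flux triggered by added potassium and thallium sulfate stimulus; B-score of peak minus minimum fluorescence over baseline after thallium stimulus; more negative B-score means stronger Kir2.1 block with less thallium influx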
Target sequence (P35561 whole entry, looked up): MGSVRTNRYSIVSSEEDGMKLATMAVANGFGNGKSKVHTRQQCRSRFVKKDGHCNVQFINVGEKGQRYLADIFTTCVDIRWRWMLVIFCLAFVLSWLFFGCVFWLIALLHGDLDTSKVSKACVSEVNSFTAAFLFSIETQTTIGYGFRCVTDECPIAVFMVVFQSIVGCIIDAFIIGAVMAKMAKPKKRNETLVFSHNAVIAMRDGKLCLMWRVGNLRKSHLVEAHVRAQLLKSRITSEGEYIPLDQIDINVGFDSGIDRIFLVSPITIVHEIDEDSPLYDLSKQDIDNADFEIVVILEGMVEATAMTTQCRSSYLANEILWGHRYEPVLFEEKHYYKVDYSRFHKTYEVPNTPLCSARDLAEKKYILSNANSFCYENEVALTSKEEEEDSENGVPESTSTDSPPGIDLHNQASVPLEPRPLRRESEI
KCNK3 inh conf – retest of human KCNK3 channel inhibitors, confirmation, CHO cells, FluxOR thallium flux, triplicate | FluxOR fluorescence; 0% buffer, 100% carvedilol maximal block | ratio percent of control, % at 10 µM | shares compounds with KCNK3 inh | hit rate 99% among 2,400;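 active means ratio percent of control, averaged over triplicates, above buffer control mean plus 5 SD, cut at about 64% in these data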;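 further: ratio is the fluorescence rise from min to max over baseline after thallium stimulus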
KCNK3 noninduced – thallium flux inhibition in non-induced cells, primary screen, counter-screen for KCNK3 inhibitor project, cell-based, non-induced KCNK3 line, FluxOR thallium, triplicate. shares compounds with KCNK3 inh. non-induced KCNK3 parental cells; stronger effect = lower value. thallium flux ratio (lower = more inhibition) at 10 µM. hit rate 40% among 2,400. AID 651747, 2012;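 active means thallium flux ratio, averaged over three wells, more than 5 SD below the buffer control mean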;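 further: host cells are CHO cells without KCNK3 induction; ratio is peak minus trough fluorescence over baseline then normalized to buffer controls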
* = called active by the depositor. Sampled rows, rich in hits. Any-hit rate of the full collection: about 3.7%.

Screening CC1=CC2(C)C(C3C(C)=CC2(C)C(=O)C3(C)O)C(C)(O)C1=O (stereo not drawn) returned KCNK3 inh inactive.
Screening CCN(c1ccc(OC)cc1)S(=O)(=O)c1ccc(-c2cc(C)no2)s1 returned KCNK9 inh inactive, KCNK3 inh -12*, hERG protect 0, KCNQ1 block inactive, KCNQ1 act inactive, Kir21 inh -0.86, KCNK3 inh conf 119* and KCNK3 noninduced inactive.
Screening C[C@H]1CN=C(Nc2ccccc2)N1CCCC1CCCCC1 returned KCNK9 inh inactive, KCNK3 inh inactive, hERG protect -8, KCNQ1 block inactive, KCNQ1 act inactive and Kir21 inh -0.24.
`Cc1cccc(/C=C/c2nc3ccccc3c(=O)[nH]2)c1` gave KCNK9 inh inactive, KCNK3 inh -9.4*, hERG protect -8, KCNQ1 block inactive, KCNQ1 act inactive, Kir21 inh -0.38, KCNK3 inh conf 87* and KCNK3 noninduced inactive.
O=C(O)c1ccc(NC(=S)Nc2ccc(S(=O)(=O)Nc3ccccn3)cc2)cc1 was read as KCNK3 inh inactive.
Screening Nc1[nH]c2cc([N+](=O)[O-])ccc2c1-c1ccccn1 returned KCNK9 inh inactive, KCNK3 inh -10*, hERG protect -25, KCNQ1 block inactive, KCNQ1 act inactive, Kir21 inh -1.1, KCNK3 inh conf 115* and KCNK3 noninduced 0.14*.
For Cc1nc(NC(=O)c2ccccc2)sc1-c1csc(NCc2ccccc2)n1 the results were KCNK9 inh inactive, KCNK3 inh inactive, hERG protect -19, KCNQ1 block inactive, KCNQ1 act inactive and Kir21 inh -0.31.
Screening O=C(c1ccc(-c2ccccc2)cc1)N1CCN(c2ccccc2F)CC1 returned KCNK9 inh inactive, KCNK3 inh -9.2*, hERG protect -9, KCNQ1 block inactive, KCNQ1 act inactive, Kir21 inh 0.93, KCNK3 inh conf 108* and KCNK3 noninduced inactive.
For c1ccc(CNc2ncnc3scc(-c4cccs4)c23)nc1 the results were KCNK9 inh inactive, KCNK3 inh -11*, hERG protect -33, KCNQ1 block inactive, KCNQ1 act inactive, Kir21 inh -0.2, KCNK3 inh conf 118* and KCNK3 noninduced inactive.
Screening Cc1ccc2c(c1)C(=O)CC(c1ccc3c(c1)OCCO3)O2 (stereo not drawn) returned KCNK9 inh inactive, KCNK3 inh inactive, hERG protect -4, KCNQ1 block inactive, KCNQ1 act inactive and Kir21 inh 0.75.
`CCOC(=O)CNC(=S)N(Cc1ccco1)Cc1ccccc1Cl` gave KCNK9 inh inactive, KCNK3 inh -10*, hERG protect -7, KCNQ1 block inactive, KCNQ1 act inactive, Kir21 inh -0.32, KCNK3 inh conf 124* and KCNK3 noninduced inactive.
CC(=O)OCC(=O)[C@@]12OC(C)(C)O[C@@H]1C[C@H]1[C@@H]3C[C@H](F)C4=CC(=O)C=C[C@]4(C)[C@@]3(F)[C@@H](O)C[C@@]12C was read as KCNK9 inh inactive, hERG protect 1, KCNQ1 block inactive, KCNQ1 act inactive and Kir21 inh 0.96.
`CC12CCC(C(N)C1=O)C2(C)C` (stereo not drawn) gave KCNK3 inh inactive.
`Cc1ccc(C(=O)c2cnc3ccccc3c2-c2ccccc2)cc1` gave KCNK9 inh inactive, KCNK3 inh -9.8*, hERG protect -5, KCNQ1 block inactive, KCNQ1 act inactive, Kir21 inh -0.37, KCNK3 inh conf 118* and KCNK3 noninduced 0.13*.
`Cc1ccccc1C(=O)Nc1ccnn1C1CCN(Cc2cnn(C)c2)CC1` gave KCNK9 inh inactive, KCNK3 inh inactive, hERG protect -8, KCNQ1 block inactive, KCNQ1 act inactive and Kir21 inh 0.46.
Cc1ccc(S(=O)(=O)N(C)C)cc1-n1c(SCC(=O)N(C)C)nc2ccccc2c1=O was read as KCNK9 inh inactive, KCNK3 inh inactive, hERG protect -6, KCNQ1 block inactive, KCNQ1 act inactive and Kir21 inh 2.
Screening COCc1c(C(=O)N2CCc3ccccc32)oc2ccccc12 returned KCNK9 inh inactive, KCNK3 inh -11*, hERG protect -4, KCNQ1 block inactive, KCNQ1 act inactive, Kir21 inh -0.02, KCNK3 inh conf 86* and KCNK3 noninduced inactive.
Screening O=C(CSc1nc2ccccc2n1Cc1ccccc1)N/N=C/c1ccccc1C(=O)O returned KCNK9 inh inactive, KCNK3 inh inactive, hERG protect -7, KCNQ1 block inactive, KCNQ1 act inactive and Kir21 inh -0.19.
O=C(N/N=C/c1c[nH]c2ccc(Br)cc12)c1ccn(Cc2ccc(Cl)cc2Cl)n1 was read as KCNK9 inh -7.2*, KCNK3 inh -9.8*, hERG protect -12, KCNQ1 block inactive, KCNQ1 act inactive, Kir21 inh 0.57, KCNK3 inh conf 79* and KCNK3 noninduced inactive.
For CC(C)(CNC(=S)NCCc1ccccc1)CNC(=S)NCCc1ccccc1 the results were KCNK9 inh inactive, KCNK3 inh -9.4*, hERG protect -19, KCNQ1 block 14*, KCNQ1 act inactive, Kir21 inh 1.8, KCNK3 inh conf 116* and KCNK3 noninduced 0.1*.
`Cc1ccc(-c2csc(NC(=S)NC(=O)c3cccs3)n2)cc1` gave KCNK9 inh inactive, KCNK3 inh inactive, hERG protect -3, KCNQ1 block inactive, KCNQ1 act inactive and Kir21 inh 1.8.
